Source: PubChem BioAssay
A selection: hits, their analogues and other compounds. The true share with any hit is near 2.6%.
SIAE inh: human SIAE inhibition, primary screen | Q9HAT2 | SIAE FP-Rh probe binding, fluorescence polarization | inhibition, % at 9.66 µM | 0.69% of 370,000 active | AID 1053197;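 active = inhibition above a cutoff: mean of compounds within the control limits plus 3 SD of those, cut at about 17% in these data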
TCR-CD3 inh: blocks the human TCR-CD3 interaction | TAMRA-labeled TCR probe fluorescence, biochemical | inhibition, % at 9.4 µM | 0.37% of 360,000 active | AID 651800; in the data active = inhibition above about 19%;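 also: recombinant mutant TCR 2C K166C tagged with TAMRA read by polarization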
HTRA1 inhibitor: inhibitors of human serine peptidase HTRA1. inhibition, % at 5.96 µM. recombinant HTRA1, FP-rhodamine activity-based probe, fluorescence polarization. AID 504803. Q92743. 0.5% of 340,000 active; in the data active = inhibition above about 36%
Target sequence (Q92743 whole entry, looked up): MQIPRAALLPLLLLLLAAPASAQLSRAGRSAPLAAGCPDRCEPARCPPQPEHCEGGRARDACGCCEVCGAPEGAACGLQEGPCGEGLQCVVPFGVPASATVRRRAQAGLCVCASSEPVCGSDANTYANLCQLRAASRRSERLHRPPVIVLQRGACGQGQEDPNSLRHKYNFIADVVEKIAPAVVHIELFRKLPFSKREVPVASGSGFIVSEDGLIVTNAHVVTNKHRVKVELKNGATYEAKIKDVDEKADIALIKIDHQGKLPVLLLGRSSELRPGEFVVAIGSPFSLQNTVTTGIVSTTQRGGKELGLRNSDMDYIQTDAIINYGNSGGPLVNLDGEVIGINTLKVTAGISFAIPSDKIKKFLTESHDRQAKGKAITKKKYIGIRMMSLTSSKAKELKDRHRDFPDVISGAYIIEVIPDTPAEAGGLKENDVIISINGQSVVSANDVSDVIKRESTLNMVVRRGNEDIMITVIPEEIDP
PRMT1 FP inh: blocks human protein arginine methyltransferase 1 | Q99873 | recombinant PRMT1, activity-based probe fluorescence polarization | inhibition, % at 2.79 µM | 1.3% of 370,000 active | AID 652257;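 active = inhibition above about 21% made by adding two undisclosed values, limit read from the data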
ABHD4 inh: inhibits mouse alpha/beta hydrolase domain 4; Q8VD66; inhibition, % at 8.92 µM; AID 720543; purified mABHD4, FP-Rh probe fluorescence polarization; 0.54% of 370,000 active;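 active = inhibition exceeding the mean over every tested compound plus 3 SD, cut at about 30% in these data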
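Test system: mouse ABHD4 enzyme, wild type. Reagent: FP-Rh fluorescent activity-based probe, added after compound pre-incubation. Timing: pre-incubation 45 min, probe exposure 60 min, at 25 °C. Technique: FP readout, ex 525 nm / em 598 nm. Benchmarks: high control S159A mutant with DMSO, low control median of compound wells.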
SIAE confirm: confirmation of human SIAE inhibitors | 13% of 2,300 active | inhibition, % at 9.66 µM | SIAE FP-Rh activity-based probe, fluorescence polarization | shares compounds with SIAE inh | AID 1117263;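 active = mean inhibition of the replicates above the hit cutoff set in the primary screen, cut at about 17% in these data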;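 also: inhibitors lower polarization as more probe stays unbound to SIAE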
Numbers stand for hits; – = inactive; · = no result shown.

SMILES	SIAE inh	TCR-CD3 inh	HTRA1 inhibitor	PRMT1 FP inh	ABHD4 inh	SIAE confirm
CC(=O)c1ccc(N2CCN(c3ccccc3O)CC2)c([N+](=O)[O-])c1	30.9	–	–	–	–	–
O=C(COC(=O)c1cccnc1)c1ccc(Cl)c(Cl)c1	–	–	–	–	–	·
O=C(Cn1nnc2ccccc21)OCC(=O)c1ccccc1	19	–	–	–	–	–
CC(C)CNS(=O)(=O)/C=C/c1ccccc1CNC(=O)OC(C)(C)C	–	·	·	–	–	·
CC(C)C1=Nc2cccc3cccc(c23)N1	–	–	–	–	–	·
CC(=O)Oc1ccc2c(C)cc(=O)oc2c1C(=O)c1ccccc1	–	–	–	–	–	·
COc1ccc(NC(=O)CN(C)C(=O)c2cc(-c3ccco3)nc3ccccc23)cc1	–	–	–	–	–	·
COc1cccc(-c2cc(CNC(=O)[C@H]3O[C@@H](n4cnc(C(N)=O)n4)[C@H](O)[C@@H]3O)no2)c1	77	–	·	–	–	80
Cc1noc(C(=O)Nc2cccnc2)c1Cl	17.5	–	–	–	–	–
CCOC(=O)C1(C)C=C(Nc2ccc(OC)cc2)C(=O)N1c1ccc(OC)cc1 (stereo not given)	–	–	–	–	–	·
CC(=O)Nc1c(NC(C)(C)C)c2ccccc2oc1=O	21	–	–	–	–	–
COc1cc(CCC(=O)NCCc2ccc(F)cc2)cc(OC)c1OC	18	–	–	–	–	–
O=C(COC(=O)c1cccnc1)c1ccc(Cl)cc1	18.0	–	–	–	–	–
CC(C)CNC(=O)C1Nc2ccccc2C2C=CCC12 (stereo not given)	19.7	–	–	–	–	–
CNC(=O)c1c(NC(=O)c2ccc(S(=O)(=O)N3CCCCC3C)cc2)sc2c1CCN(C)C2 (stereo not given)	17	–	–	–	–	–
CCOC(=O)Cc1csc(NS(=O)(=O)c2ccc(F)cc2)n1	19	–	–	–	–	–
COc1cccc(C=NN2CCCCCC2)c1OC	21	–	–	–	–	–
CCN(C(=O)[C@@H](C)[C@@H](O)c1ccc(C(C)=O)cc1)c1ccccc1	–	·	·	–	–	·
CCCCC(=O)Nc1nc(C)c(-c2csc(Nc3ccccc3OC)n2)s1	–	–	–	–	–	·
O=c1c2cc(F)ccc2sn1-c1ccc(F)cc1	·	·	–	·	·	·
Cc1sc2ncnc(N/N=C/c3ccc(O)cc3)c2c1C	–	–	–	–	–	·
COc1ccc(C2Nc3cccc4cccc(c34)N2)cc1	25.3	–	–	–	–	–
COC(=O)CC1=NN(c2ccc(OC)cc2)C(=O)/C1=C\c1ccc(Cl)cc1	17.2	–	–	–	–	–
Cn1cccc1C(=O)N1CCN(S(=O)(=O)c2ccc([N+](=O)[O-])cc2)CC1	–	·	·	–	–	·
Cc1cc(Nc2ccccc2)n(-c2ccc(C(=O)O)cc2)n1	23	–	–	–	–	–
SMILES	SIAE inh	TCR-CD3 inh	HTRA1 inhibitor	PRMT1 FP inh	ABHD4 inh	SIAE confirm
CN(C)CCCN(C(=O)c1ccc(S(=O)(=O)N(C)Cc2ccccc2)cc1)c1nc2cc3c(cc2s1)OCO3	22	–	–	–	–	–
OC(c1ccccc1)(c1ccccc1)C1CCN(CCCOc2ccncc2)CC1	22	–	·	–	–	–
COC(=O)[C@]12C[C@H](CC(=O)NCCCN3CCCC3=O)C(=O)N(CCC3=CCCCC3)C1=C[C@H](C(C)C)O[C@@H]2C1CC1	–	·	·	–	–	·
Cc1cc(O)ccc1Nc1cc(-c2cccc(N(C)C)c2)ncn1	–	–	·	–	–	·
Cc1cc(C)n2nc(SCc3nnc(-c4ccccc4Br)o3)nc2n1	22	–	–	–	–	–
CC(C)n1nnnc1C1(C)CN(S(C)(=O)=O)CC(=O)N1Cc1cccc(C(F)(F)F)c1 (stereo not given)	–	·	·	–	–	·
CC(C)c1ccc(NC(=O)COC(=O)CC2CCCC2)cc1	20	–	–	–	–	–
Cc1ccc(-c2cc(-c3ccccc3)c3c(N)c(S(C)(=O)=O)sc3n2)cc1	–	–	–	–	–	·
Cc1ccccc1NCc1ccc(O)c2ncccc12	–	–	–	–	–	·
Cc1cc(Nc2ccccc2C(=O)O)nc2nc3ccccc3c(=O)n12	23.0	–	–	–	–	–
COc1ccc(C(=O)N(c2ccc(C)cc2)C2C=CS(=O)(=O)C2)cc1OC (stereo not given)	19.9	–	–	–	–	–
COc1ccc2sc(-c3ccc(N(C)C)cc3)c(C#CC(C)(C)O)c2c1	–	–	–	–	–	·
